Results from ChEMBL document CHEMBL2424614, “A novel p-terphenyl derivative inducing cell-cycle arrest and apoptosis in MDA-MB-435 cells through topoisomerase inhibition” (Eur J Med Chem, 2013).
The source made the active and inactive calls. The rule behind the calls is not given here.

Key:
[1] = test system: LNCaP; experiment: Cytotoxicity against human LNCAP cells assessed as growth inhibition after 72 hrs by MTT assay; type: functional, cell-based
Procedure, shortened: (§1)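 MTT assay: cells treated in triplicate with a range of concentrations for 72 h at 37 °C, 5% CO2. Medium replaced, MTT (5 mg/mL) added for 4 h, then SDS/isobutanol/HCl solubiliser overnight. Absorbance read at 590 nm. Inhibition calculated against control and blank wells; IC50 is concentration giving 50% growth inhibition; three independent experiments.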

[2] = target: DNA topoisomerase 2-alpha (Homo sapiens) (UniProt P11388); experiment: Inhibition of recombinant human DNA topoisomerase 2-alpha assessed as supression of kDNA decatenation at 100 uM after 30 mins by agarose gel electrophoresis
Procedure, shortened: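 ATP-dependent decatenation assay: 0.20 µg kDNA with 2 units Topo IIα at 37 °C for 30 min, 20 µL. Buffer: 50 mM Tris pH 8.0, KCl, 10 mM MgCl₂, 0.5 mM ATP, 0.5 mM DTT, 30 µg/mL BSA. Stopped with 10% SDS. Agarose gel scored for kDNA versus released minicircles.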

[3] = test system: A549; experiment: Cytotoxicity against human A549 cells assessed as growth inhibition after 72 hrs by MTT assay; type: functional, cell-based; procedure, shortened: as §1
[4] = organism: Bos taurus; experiment: Inhibition of calf thymus DNA topoisomerase 1-mediated relaxation of supercoiled pBR322 DNA at 100 uM after 30 mins by Agarose gel electrophoresis
Procedure, shortened: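 Relaxation assay with 0.5 µg supercoiled pBR322 and 1 unit calf thymus Topo I, 20 µL. Buffer: 10 mM Tris–HCl pH 7.9, 150 mM NaCl, 0.1% BSA, 1 mM spermidine, 5% glycerol. Incubated 37 °C for 30 min; stopped with sarcosyl stop solution. 1% agarose gel, 5 V/cm, 2 h, TAE; ethidium bromide stain (0.5 µg/mL), UV. DMSO stocks. At least duplicate.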

[5] = test system: MDA-MB-435; experiment: Cytotoxicity against human MDA-MB-435 cells assessed as growth inhibition after 72 hrs by MTT assay; type: functional, cell-based; procedure, shortened: as §1
[6] = test system: MDA-MB-435; experiment: Induction of DNA damage in human MDA-MB-435 cells assessed as phosphorylation of ATM at Ser1981 at 10 uM after 12 hrs by Western blotting analysis; type: functional, cell-based
Procedure, shortened: (§2)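 Treated MDA-MB-435 cells lysed in ice-cold Tris-HCl pH 7.4 buffer with Triton, phosphatase and protease inhibitors. Lysates clarified, boiled in SDS loading buffer, run on 8-12% SDS-PAGE and blotted. Membranes blocked in 5% skim milk, probed with primary antibodies, then peroxidase secondaries with ECL detection. β-actin as loading control.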

[7] = test system: MDA-MB-435; experiment: Induction of DNA damage in human MDA-MB-435 cells assessed as phosphorylation of p53 at Ser15 at 10 uM after 12 hrs by Western blotting analysis; type: functional, cell-based; procedure, shortened: as §2
[8] = test system: MDA-MB-435; experiment: Induction of DNA damage in human MDA-MB-435 cells assessed as phosphorylation of H2AX at Ser139 at 10 uM after 12 hrs by Western blotting analysis; type: functional, cell-based; procedure, shortened: as §2
[9] = test system: MDA-MB-435; experiment: Cytotoxicity against human MDA-MB-435 cells assessed as growth inhibition at 100 uM after 72 hrs by MTT assay
[10] = target: DNA topoisomerase 2-alpha (Homo sapiens) (UniProt P11388); experiment: Inhibition of recombinant human DNA topoisomerase 2-alpha-mediated relaxation of supercoiled pBR322 DNA at 100 uM after 30 mins by Agarose gel electrophoresis
Procedure, shortened: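 Relaxation assay with 0.5 µg supercoiled pBR322 and 1 unit recombinant human Topo IIα, 20 µL. Incubated 30 min at 30 °C; stopped with 7 mM EDTA. 1% agarose gel, 5 V/cm, 2 h, TAE; ethidium bromide stain, UV. DMSO stocks. At least duplicate.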

[11] = test system: Calf thymus DNA; experiment: Induction of DNA intercalation activity of calf thymus DNA topoisomerase 1 assessed as unwinding of pBR322 DNA at 100 uM after 30 mins by Agarose gel electrophoresis; type: nucleic-acid assay; conditions: Bos taurus
Procedure, shortened: (§3)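 Relaxed pBR322 made by treating supercoiled plasmid with excess Topo I (10 units), then proteinase K digestion at 37 °C, phenol-chloroform extraction and ethanol precipitation. Relaxed DNA incubated with compound at 37 °C for 30 min; stopped with gel loading buffer. Run on 1% agarose, TAE, 5 V/cm for 2 h; stained with ethidium bromide 0.5 µg/mL, viewed under UV.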

[12] = test system: Calf thymus DNA; experiment: Induction of DNA intercalation activity of calf thymus DNA topoisomerase 1 assessed as unwinding of pBR322 DNA at 10 ug/ml after 30 mins by Agarose gel electrophoresis; type: nucleic-acid assay; conditions: Bos taurus; procedure, shortened: as §3
[13] = test system: Calf thymus DNA; experiment: Induction of DNA intercalation activity of calf thymus DNA topoisomerase 1 assessed as unwinding of pBR322 DNA at 2 ug/ml after 30 mins by Agarose gel electrophoresis; type: nucleic-acid assay; conditions: Bos taurus; procedure, shortened: as §3

Sequence of DNA topoisomerase 2-alpha (Homo sapiens) (P11388 whole entry): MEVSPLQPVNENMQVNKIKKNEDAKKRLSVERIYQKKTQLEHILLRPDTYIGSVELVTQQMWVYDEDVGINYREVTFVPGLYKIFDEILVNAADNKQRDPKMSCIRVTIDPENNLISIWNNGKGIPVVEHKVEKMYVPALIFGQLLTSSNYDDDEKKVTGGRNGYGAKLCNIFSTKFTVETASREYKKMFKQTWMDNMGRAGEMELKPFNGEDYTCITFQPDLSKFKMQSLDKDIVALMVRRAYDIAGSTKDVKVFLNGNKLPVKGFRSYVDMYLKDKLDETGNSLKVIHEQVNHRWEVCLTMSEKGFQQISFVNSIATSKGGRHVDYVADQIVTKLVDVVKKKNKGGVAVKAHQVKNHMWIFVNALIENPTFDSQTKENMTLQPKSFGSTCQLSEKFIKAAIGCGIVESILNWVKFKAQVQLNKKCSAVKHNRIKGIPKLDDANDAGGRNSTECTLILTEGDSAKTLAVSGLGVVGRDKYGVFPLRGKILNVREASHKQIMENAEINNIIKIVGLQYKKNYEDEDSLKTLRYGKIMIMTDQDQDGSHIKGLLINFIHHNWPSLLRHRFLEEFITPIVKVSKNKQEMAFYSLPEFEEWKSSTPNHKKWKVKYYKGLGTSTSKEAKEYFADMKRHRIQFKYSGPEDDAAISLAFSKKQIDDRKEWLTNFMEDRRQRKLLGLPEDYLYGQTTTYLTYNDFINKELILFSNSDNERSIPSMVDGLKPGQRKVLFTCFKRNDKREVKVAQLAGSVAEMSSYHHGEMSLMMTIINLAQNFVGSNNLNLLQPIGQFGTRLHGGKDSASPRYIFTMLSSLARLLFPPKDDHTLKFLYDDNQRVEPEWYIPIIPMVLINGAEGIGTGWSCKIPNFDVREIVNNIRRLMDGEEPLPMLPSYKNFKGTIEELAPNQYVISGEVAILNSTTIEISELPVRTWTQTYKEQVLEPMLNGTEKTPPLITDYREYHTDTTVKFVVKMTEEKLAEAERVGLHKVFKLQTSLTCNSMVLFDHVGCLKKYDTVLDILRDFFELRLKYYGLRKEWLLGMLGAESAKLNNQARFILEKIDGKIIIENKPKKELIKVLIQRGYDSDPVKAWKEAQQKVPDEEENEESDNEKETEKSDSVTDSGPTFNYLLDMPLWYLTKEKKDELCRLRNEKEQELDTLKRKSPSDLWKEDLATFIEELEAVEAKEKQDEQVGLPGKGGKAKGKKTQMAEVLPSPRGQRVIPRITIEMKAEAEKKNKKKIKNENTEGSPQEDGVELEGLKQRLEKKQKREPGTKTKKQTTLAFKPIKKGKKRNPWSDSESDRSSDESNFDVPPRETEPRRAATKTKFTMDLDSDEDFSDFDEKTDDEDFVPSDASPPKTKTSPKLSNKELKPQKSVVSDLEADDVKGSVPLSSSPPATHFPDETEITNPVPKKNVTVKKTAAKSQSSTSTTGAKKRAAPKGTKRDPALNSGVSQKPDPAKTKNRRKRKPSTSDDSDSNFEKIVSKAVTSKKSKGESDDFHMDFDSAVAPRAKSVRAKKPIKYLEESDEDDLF

Structure (SMILES)	inhibition [2]	inhibition [4]	inhibition [10]	other results
Oc1ccc(-c2ccc(-c3ccc(O)c(O)c3)c(O)c2)cc1	Active	inactive		growth inhibition (GI) [1]: Active; growth inhibition (GI) [3]: Active; growth inhibition (GI) [5]: Active
COc1cc([C@@H]2c3cc4c(cc3[C@@H](O[C@@H]3O[C@@H]5CO[C@@H](C)O[C@H]5[C@H](O)[C@H]3O)[C@H]3COC(=O)[C@H]23)OCO4)cc(OC)c1O				Activity [6]: Active; Activity [7]: Active; Activity [8]: Active
Oc1ccc(-c2ccc(-c3ccc(O)c(O)c3)c(O)c2O)cc1	Active	inactive		growth inhibition (GI) [1]: Active; growth inhibition (GI) [3]: Active; growth inhibition (GI) [5]: Active
COc1ccc(-c2cc(OC)c(-c3ccc(OC)c(OC)c3)c(OC)c2)cc1	inactive	inactive	inactive	Activity [9]: inactive
Oc1ccc(-c2cc(O)c(-c3ccc(O)c(O)c3)c(O)c2)cc1	Active	Active		growth inhibition (GI) [1]: Active; growth inhibition (GI) [3]: Active; growth inhibition (GI) [5]: Active
COc1ccc(-c2ccc(-c3ccc(O)cc3)c(OC)c2OC)cc1OC	inactive	inactive	inactive	
COc1ccc(-c2ccc(-c3ccc(O)cc3)cc2)cc1OC	inactive	inactive	inactive	
CC[C@@]1(O)C(=O)OCc2c1cc1n(c2=O)Cc2cc3c(O)cccc3nc2-1		Active		Activity [11]: inactive
COc1ccc(-c2ccc(-c3ccc(OC)c(OC)c3)c(OC)c2)cc1	inactive	inactive	inactive	Activity [9]: inactive
CC[N+](C)(CC)CCC[n+]1c(-c2ccccc2)c2cc(N)ccc2c2ccc(N)cc21				Activity [12]: Active
CC[n+]1c(-c2ccccc2)c2cc(N)ccc2c2ccc(N)cc21				Activity [13]: Active
